Tests used:
L929 [1] = assay: Serum interferon response from a single ip administration of 800 mg/kg employing a plaque-reduction assay.(VSV on L929 cells); format: functional, Mus musculus; conditions: route intraperitoneal
Summary of the method: (§1)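 Serum interferon measured after one ip dose of 800 mg/kg, titrated by VSV plaque reduction on L929 cells. Peak titre within 24 h scored: +++ ≥2000, ++ ≈500-1000, + ≈50-500, ± ≈10-50 units/mL.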

Mus musculus [2] = assay: Tested for in vivo antiviral activity against semliki forest virus in mice after intraperitoneal administration; format: functional; conditions: ip
Summary of the method: (§2)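 Mice got a single compound dose by the stated route 18 h before a lethal ip Semliki Forest virus challenge, 24 mice per group. ED50 is the minimum dose protecting 50% of mice, calculated by probit analysis of variance, in mg/kg.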

Mus musculus [3] = assay: Tested for in vivo antiviral activity against semliki forest virus in mice after peroral administration; format: functional; conditions: po; summary of the method: as §2
Mus musculus [4] = assay: Tested for in vivo antiviral activity against semliki forest virus in mice after subcutaneous administration; format: functional; conditions: sc; summary of the method: as §2
Human alphaherpesvirus 1 [5] = assay: Protective index was measured on herpes simplex virus type 1(HSV-1) infected mice, at dose of 100 mg/kg/day; ip; format: functional; conditions: route intraperitoneal
Human alphaherpesvirus 1 [6] = assay: Protective index was measured on herpes simplex virus type 1(HSV-1) infected mice. at dose of 100 mg/kg/day; ip; format: functional; conditions: route intraperitoneal
L929 [7] = assay: Serum interferon response from a single ip administration of 800 mg/kg employing a plaque-reduction assay.(VSV on L929 cells); range 50-500; format: functional, Mus musculus; conditions: route intraperitoneal; summary of the method: as §1
Human alphaherpesvirus 1 [8] = assay: Protective index was measured on herpes simplex virus type 1(HSV-1) infected mice, at a dose of 100 mg/kg/day; ip; format: functional; conditions: route intraperitoneal
Human alphaherpesvirus 1 [9] = assay: Protective index was measured on herpes simplex virus type 1(HSV-1) infected mice, at a dose of 200 mg/kg/day; ip; format: functional; conditions: route intraperitoneal
Summary of the method: (§3)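 Mice inoculated ip with 5.6 × 10^4 pfu HSV-1. Compound given ip in saline at the stated (mg/kg)/day at -40, -28, -20, -3 and +3 h relative to infection. Protection index = (control mortality − treated mortality)/control mortality; >0.25 counted as active.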

L929 [10] = assay: Serum interferon response from a single ip administration of 800 mg/kg employing a plaque-reduction assay.(VSV on L929 cells); range 500-1000; format: functional, Mus musculus; conditions: route intraperitoneal; summary of the method: as §1
Human alphaherpesvirus 1 [11] = assay: Protective index was measured on herpes simplex virus type 1(HSV-1) infected mice. at a dose of 200 mg/kg/day, ip; format: functional; conditions: route intraperitoneal; summary of the method: as §3
Human alphaherpesvirus 1 [12] = assay: Protective index was measured on herpes simplex virus type 1(HSV-1) infected mice, at dose of 200 mg/kg/day; ip; format: functional; conditions: route intraperitoneal; summary of the method: as §3
Human alphaherpesvirus 1 [13] = assay: Protective index was measured on herpes simplex virus type 1(HSV-1) infected mice at 150 mg/kg/day; format: functional; summary of the method: as §3

Nc1nc(=O)c(Br)c(-c2ccccc2)[nH]1 [BROPIRIMINE]
Interferon response (L929 [1]): >=2000 ml
ED50 (Mus musculus [2]): 100 mg/kg
ED50 (Mus musculus [3]): 100 mg/kg
ED50 (Mus musculus [4]): 50 mg/kg

Cc1c(O)nc(N)nc1-c1ccccc1
Protection index (Human alphaherpesvirus 1 [5]): 0.35
Interferon response (L929 [1]): >=2000 ml
ED50 (Mus musculus [2]): 185 mg/kg

Nc1nc(O)c(I)c(-c2ccccc2)n1
Protection index (Human alphaherpesvirus 1 [6]): 0.86
Interferon response (L929 [7]): 500 mL
ED50 (Mus musculus [2]): 50 mg/kg
ED50 (Mus musculus [3]): > 400 mg/kg
ED50 (Mus musculus [4]): 25 mg/kg

CCCc1c(O)nc(N)nc1-c1ccccc1
Protection index (Human alphaherpesvirus 1 [8]): 0.13
ED50 (Mus musculus [2]): > 400 mg/kg

C#CCc1c(O)nc(N)nc1-c1ccccc1
ED50 (Mus musculus [2]): 130 mg/kg
ED50 (Mus musculus [3]): > 400 mg/kg

CCc1c(O)nc(N)nc1-c1ccccc1
Protection index (Human alphaherpesvirus 1 [9]): 0.57
Interferon response (L929 [10]): 1000 mL
ED50 (Mus musculus [2]): 45 mg/kg
ED50 (Mus musculus [3]): 280 mg/kg
ED50 (Mus musculus [4]): > 400 mg/kg

C=CCc1c(O)nc(N)nc1-c1ccccc1
Protection index (Human alphaherpesvirus 1 [9]): 0.43
Interferon response (L929 [7]): 50 mL
ED50 (Mus musculus [2]): 95 mg/kg
ED50 (Mus musculus [3]): > 400 mg/kg
ED50 (Mus musculus [4]): > 400 mg/kg

CCOCCc1c(O)nc(N)nc1-c1ccccc1
Protection index (Human alphaherpesvirus 1 [8]): 0.15
ED50 (Mus musculus [2]): > 800 mg/kg
ED50 (Mus musculus [3]): > 400 mg/kg
ED50 (Mus musculus [4]): > 400 mg/kg

Cc1nc(N)nc(O)c1I
Protection index (Human alphaherpesvirus 1 [11]): 0.16
Interferon response (L929 [10]): 1000 mL
ED50 (Mus musculus [2]): 200 mg/kg

Nc1nc(O)c(Cl)c(-c2ccccc2)n1
Protection index (Human alphaherpesvirus 1 [12]): 0.62
Interferon response (L929 [1]): >=2000 ml
ED50 (Mus musculus [2]): 100 mg/kg
ED50 (Mus musculus [3]): 90 mg/kg
ED50 (Mus musculus [4]): 105 mg/kg

Cc1nc(N)nc(O)c1Br
Protection index (Human alphaherpesvirus 1 [13]): 0.4
Interferon response (L929 [1]): 1000 mL
ED50 (Mus musculus [2]): 250 mg/kg

Reference: ChEMBL document CHEMBL1121397, “5-substituted 2-amino-6-phenyl-4(3H)-pyrimidinones. Antiviral- and interferon-inducing agents” (1980)
